Xi reactivation: X-chromosome reactivation activator; XiGFP mouse fibroblasts, % GFP-positive cells imaging, 3 d; cells co-treated with 5-aza-dC sensitizer; scaled so ellipticine positive control = 100%; activation, % at 7.58 µM; 360,000 compounds, 0.055% hits; AID 743238;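 active = mean normalized replicate activation at least 10% and every replicate at or above 10%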;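 also: 0% = median of on-plate neutral control wells and 100% = ellipticine 6 µM median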
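Assay system – SV40-immortalized XiGFP fibroblast cells, line 68-5-11 · Buffer or medium – DMEM supplemented with 5-aza-dC as sensitizing agent · Dosing – one concentration, pinned · Benchmarks – positive control ellipticine, 6 µM final · Times – 3 days compound exposure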
Myeloid diff MLP: myeloid differentiation induction; ER-HoxA9 myeloid progenitors, lysozyme-GFP differentiation, flow cytometry; calls only at 10 µM; 360,000 compounds, 1% hits;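 active = normalized GFP-positive differentiation at or above the plate's own cutoff, the solvent-only control mean plus 3 SD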;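 also: cells exposed to compound for four days before flow analysis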
ABCB6 inh MLPCN: human ABCB6 transporter inhibition; AID 602162; K562-ABCB6 porphyrin accumulation, flow cytometry, 1 h; hits give low values; Q9NP58; 360,000 compounds, 0.19% hits; fluorescence ratio to DMSO, % at 10 µM;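 active = fluorescence ratio to DMSO below 75%, the collection mean minus 3 SD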;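 also: signal is porphyrin accumulated inside mitochondria; 100% equals median channel fluorescence of DMSO control wells; lower ratio means ABCB6 inhibition with less porphyrin fluorescence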
ABCB6 inh CP1: blocks the human ABCB6 transporter; 700 tested, under 10 active; shares compounds with ABCB6 inh MLPCN; ratio response (% of DMSO), % at 10 µM; K562-ABCB6 porphyrin accumulation, flow cytometry, 1 h; hits give low values;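 active = repeat-averaged ratio response below 75% of DMSO, the collection mean minus 3 SD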;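 also: median porphyrin fluorescence at 575 nm with 488 nm excitation from mitochondria; lower ratio means less porphyrin signal so ABCB6 inhibition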
Active calls of the source: *. Only a selection was taken, and hits are over-represented in it overall.

How did CCOCCCn1c(=N)c(C(N)=S)cc2c(=O)n3cccc(C)c3nc21 do in these assays?
Myeloid diff MLP: inactive; ABCB6 inh MLPCN: 94

How did CC1(C(=O)Nc2cccnc2)Cc2c(-c3ccc4c(c3)OCO4)ccnc2O1 (stereo not given) do in these assays?
Xi reactivation: 0; Myeloid diff MLP: inactive; ABCB6 inh MLPCN: 94; ABCB6 inh CP1: 99

How did C/C=C/c1ccc([C@H]2[C@H](CO)N3C(=O)CN(Cc4ccc(C)cc4)C[C@@H]23)cc1 do in these assays?
Xi reactivation: 1

Results for C[C@@H]1CN([C@@H](C)CO)C(=O)c2cc(NS(=O)(=O)c3ccccc3)ccc2O[C@@H](C)CCCCO[C@@H]1CN(C)CC1CCCCC1 ?
Xi reactivation: 0

Results for COC(=O)COc1cccc(NC(=O)c2ccccc2)c1 ?
Myeloid diff MLP: inactive; ABCB6 inh MLPCN: 74*; ABCB6 inh CP1: 100

What do the screens show for `COc1ccc(S(=O)(=O)Nc2ccc3c(c2)C(=O)N(C)C[C@@H](OC)[C@H](C)CN(Cc2cc(F)ccc2F)[C@H](C)CO3)cc1`?
Xi reactivation: 0

What do the screens show for `COCc1nnc(NC(=O)c2c(-c3c(Cl)cccc3Cl)noc2C)s1`?
Xi reactivation: 0; Myeloid diff MLP: inactive; ABCB6 inh MLPCN: 67*; ABCB6 inh CP1: 101

What do the screens show for `COc1ccccc1S(=O)(=O)N[C@@H]1C=C[C@@H](CC(=O)N2CCN(C)CC2)O[C@H]1CO`?
Xi reactivation: 0

Results for Cc1ccc(NC(=O)COC(=O)CCCC2=NS(=O)(=O)c3ccccc3N2)cc1C ?
Xi reactivation: 0; Myeloid diff MLP: inactive; ABCB6 inh MLPCN: 10*; ABCB6 inh CP1: 99

Results for Cc1ccc(C)c(Cn2nnc3c(=O)[nH]c(C4CCN(C(=O)c5ccco5)CC4)nc32)c1 ?
Xi reactivation: 0; Myeloid diff MLP: inactive; ABCB6 inh MLPCN: 102; ABCB6 inh CP1: 102

Results for Cc1ccc(S(=O)(=O)N(C)C[C@H]2OCCCC[C@H](C)Oc3ccc(N(C)C)cc3C(=O)N([C@@H](C)CO)C[C@@H]2C)cc1 ?
Xi reactivation: 0

How did O=C(Oc1c(CN2CCOCC2)cc(Cl)c2cccnc12)c1ccc(F)cc1 do in these assays?
Myeloid diff MLP: active; ABCB6 inh MLPCN: 92

Results for CCc1nc(SCC(=O)N2CCN(C(=O)c3ccco3)CC2)c2c3c(sc2n1)CCCC3 ?
Myeloid diff MLP: inactive; ABCB6 inh MLPCN: 28*; ABCB6 inh CP1: 98

Results for CCOc1ccc(CN2CCNC(=O)C2CC(=O)NCc2csc(C(C)C)n2)cc1 (stereo not given) ?
Xi reactivation: 0; Myeloid diff MLP: inconclusive; ABCB6 inh MLPCN: 95

What do the screens show for `CC(=O)c1cccc(NC(=O)CN2C(=O)NC3(CCCCCCC3)C2=O)c1`?
Myeloid diff MLP: inactive; ABCB6 inh MLPCN: 61*; ABCB6 inh CP1: 99

How did Cc1ccc(S(=O)(=O)N(C)C[C@H]2Oc3ccc(NS(=O)(=O)c4ccccc4)cc3C(=O)N([C@@H](C)CO)C[C@H]2C)cc1 do in these assays?
Xi reactivation: 0

How did CCOC(=O)c1cc(N)cc([N+](=O)[O-])c1 do in these assays?
Xi reactivation: 0; Myeloid diff MLP: inactive; ABCB6 inh MLPCN: 104

How did CC(=O)Nc1ccc(-c2ccnc3c2CC(C)(C(=O)NCCC(F)(F)F)O3)cc1 (stereo not given) do in these assays?
Xi reactivation: 0; Myeloid diff MLP: inactive; ABCB6 inh MLPCN: 95

Results for COc1ccc2c(c1)[n+](=O)c(C(C)=O)c(C)n2[O-] ?
Myeloid diff MLP: inactive; ABCB6 inh MLPCN: 102

How did CCCc1nc2ccc(NC(=O)c3cccs3)cc2c(=O)n1Cc1ccc(Cl)cc1 do in these assays?
Xi reactivation: 0; Myeloid diff MLP: inactive; ABCB6 inh MLPCN: 73*; ABCB6 inh CP1: 98

How did O=C(O)C(Cc1ccc(Cl)cc1)NS(=O)(=O)c1ccc(Cl)cc1 (stereo not given) do in these assays?
Xi reactivation: 0; Myeloid diff MLP: inactive; ABCB6 inh MLPCN: 49*; ABCB6 inh CP1: 102

How did COc1ccc(NC(=O)CSc2nnnn2-c2ccc(F)cc2)cc1 do in these assays?
Xi reactivation: 0; Myeloid diff MLP: inactive; ABCB6 inh MLPCN: 97

What do the screens show for `CC1=NOC(=O)/C1=C\c1ccc(-c2cccc(Cl)c2)o1`?
Myeloid diff MLP: inactive; ABCB6 inh MLPCN: 120

What do the screens show for `COCC(=O)Nc1ccc2c(c1)OC[C@H](C)N(C(=O)COC)C[C@@H](C)[C@@H](OC)CN(C)C2=O`?
Xi reactivation: 0

How did O=S(=O)(NCCc1csc(-c2cccnc2)n1)c1ccc2c(c1)OCCO2 do in these assays?
Xi reactivation: 0; Myeloid diff MLP: active; ABCB6 inh MLPCN: 84

How did COc1ccc(/C=C2/C(=O)OCc3cc(OC)c(OC)cc32)cc1 do in these assays?
Xi reactivation: 0; ABCB6 inh MLPCN: 65*; ABCB6 inh CP1: 97

What do the screens show for `O=C(NCCc1ccccc1)/C(=C\c1ccc([N+](=O)[O-])cc1)NC(=O)c1ccc(Br)cc1`?
Xi reactivation: 0; Myeloid diff MLP: inactive; ABCB6 inh MLPCN: 97

Results for CC1(C)CC(=O)c2cc(C(=O)NC3CCSC3=O)c(=O)n(-c3ccc(Cl)cc3)c2C1 (stereo not given) ?
Xi reactivation: 0; Myeloid diff MLP: inactive; ABCB6 inh MLPCN: 63*; ABCB6 inh CP1: 101

Bioassay records (PubChem BioAssay)
